Only some compounds are listed: those with a hit (about 4.9% of all), similar ones and a draw of the others.
CHT allo act = allosterically activates the human high affinity choline transporter; CHT-expressing cells, membrane potential dye, choline EC20; stronger effect = higher value; LV-AA mutant CHT in HEK293 cells; 0.49% of 310,000 active; B-score at 10 µM; AID 488977; Q9GZV3;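 active = initial fluorescence not abnormally high and integrated response B-score, plate-corrected, over 3 SD above library mean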
Hep lipid drop = modulators of hepatic lipid droplet formation; AML12 mouse hepatocytes, oleate lipid droplets, BODIPY imaging; inhibition, % at 6.5 µM; 0.4% of 240,000 active;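 active = lipid droplet intensity inhibited by at least 50%, with more than 500 cells counted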
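Assay system: AML12 hepatocytes (mouse); Probe or stimulus: oleic acid at 100 µM to induce lipid droplet formation; Dosing: compound at 6.5 µM only; Schedule: compound with oleate, overnight; Detection: fluorescence imaging, 20x objective, two fields per well; Measure: % inhibition of lipid droplet signal.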
HSF1 inhib = HSF1 inhibition; NIH3T3-HGL HSE-luciferase, MG132-induced, luminescence 8 h; stronger effect = lower value; activity change, negative = inhibition, % at 7.5 µM (by protocol); 0.77% of 300,000 active; AID 2098;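 active = more than half of replicate wells show activity change below -50%, luminescence cut by over half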;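 also: luciferase reports HSF-1 transcriptional activity via heat shock element; 0% = median of DMSO wells and -100% = zero luminescence signal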
PHOSPHO1 block = PHOSPHO1 (human) inhibition; 1.1% of 290,000 active; AID 1565; recombinant PHOSPHO1, absorbance phosphatase assay; Q8TCT1; inhibition, % at 13.3 µM; in the data active = inhibition above about 60%
Target sequence (Q8TCT1 whole entry, looked up): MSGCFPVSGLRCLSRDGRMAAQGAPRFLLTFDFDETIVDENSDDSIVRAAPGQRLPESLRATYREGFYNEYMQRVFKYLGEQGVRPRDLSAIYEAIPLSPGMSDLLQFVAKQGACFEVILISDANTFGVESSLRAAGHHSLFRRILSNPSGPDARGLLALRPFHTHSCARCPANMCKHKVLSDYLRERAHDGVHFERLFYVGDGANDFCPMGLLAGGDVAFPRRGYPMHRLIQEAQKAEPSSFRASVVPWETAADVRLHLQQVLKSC
CHT block = inhibitors of human choline transporter CHT; B-score at 10 µM; CHT-expressing cells, membrane potential dye, choline response; stronger effect = lower value; 0.86% of 310,000 active; AID 488975; Q9GZV3;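 active = B-score over 3 SD under the library average, and starting fluorescence ratio not unusually high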;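 also: choline stimulus applied at its EC90 after an EC20 pre-addition; B-score computed on integrated fluorescence ratio after choline addition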
HSF-1 act = increases HSF-1 driven luciferase reporter signal | NIH3T3-HGL HSF-1 luciferase reporter, MG132, 8 h; 100% = twice DMSO control signal | activation, % at 9 µM | 1.7% of 300,000 active;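 active = mean replicate activation of at least 50% with a set share of replicates each reaching 50%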;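 also: 0% = median of the neutral control wells and 100% = twice that signal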
* = called active by the depositor.

What do the screens show for `COc1cccc(C(=O)c2c(C)c(CCC#N)n3ccccc23)c1OC`?
CHT allo act: inactive; Hep lipid drop: -21; HSF1 inhib: 120; PHOSPHO1 block: 33; CHT block: inactive; HSF-1 act: 180*

Results for Cc1cc2c(cc3c(=O)n(CC(=O)NCCCN4CC(C)CC(C)C4)ncn32)s1 (stereo not given) ?
CHT allo act: inactive; Hep lipid drop: -4; HSF1 inhib: -2; PHOSPHO1 block: 69*; CHT block: inactive; HSF-1 act: 3

How did O=C(CSc1nc2ccc(NC(=O)C3CCCCC3)cc2s1)NCC1CCCO1 (stereo not given) do in these assays?
CHT allo act: inactive; Hep lipid drop: -9; HSF1 inhib: 4; PHOSPHO1 block: -1; CHT block: inactive; HSF-1 act: -5

What do the screens show for `Cc1cc(C)n(CC(=O)N/N=C/c2ccc(C)o2)n1`?
CHT allo act: inactive; HSF1 inhib: 1; PHOSPHO1 block: 62*; CHT block: inactive; HSF-1 act: -12

Results for O=S(=O)(Nc1nc2ccccc2nc1NCc1ccco1)c1ccc(Cl)cc1 ?
CHT allo act: inactive; Hep lipid drop: 11; HSF1 inhib: 3; PHOSPHO1 block: 7; CHT block: inactive; HSF-1 act: 0

How did CCc1noc(C)c1C(=O)OCC(=O)NC(=O)c1ccccc1 do in these assays?
CHT allo act: inactive; Hep lipid drop: -1; HSF1 inhib: -4; PHOSPHO1 block: 36; CHT block: inactive; HSF-1 act: 15

Results for COc1cccc(N(C(=O)Cn2nnc(-c3cccs3)n2)C(C(=O)NC(C)C)c2ccc(C)o2)c1 (stereo not given) ?
CHT allo act: inactive; HSF1 inhib: 5; PHOSPHO1 block: 20; CHT block: inactive; HSF-1 act: -1

How did CCOC(=O)c1cc(NC(=O)N(CC)C2CCCCC2)c(C)nc1C do in these assays?
CHT allo act: inactive; Hep lipid drop: 45; HSF1 inhib: -2; PHOSPHO1 block: -16; CHT block: inactive; HSF-1 act: 7

What do the screens show for `C/C(=N/NC(=O)c1ccc2c(c1)OCCO2)c1ccc([N+](=O)[O-])cc1`?
CHT allo act: inactive; Hep lipid drop: 14; HSF1 inhib: -67*; PHOSPHO1 block: 23; CHT block: inactive; HSF-1 act: -65

Results for COCCNC(=S)NN=C1CCCCCC1 ?
Hep lipid drop: -1; HSF1 inhib: -40; PHOSPHO1 block: 1; HSF-1 act: -53

Results for Cc1cc(C)c(NC(=O)C2CCN(C(=O)c3ccco3)CC2)c(C)c1 ?
CHT allo act: inactive; Hep lipid drop: 15; HSF1 inhib: -3; PHOSPHO1 block: -12; CHT block: inactive; HSF-1 act: 16

What do the screens show for `COc1ccc(NC(=O)CSc2c3c(nc4cc(Cl)ccc24)CCCC3)cc1OC`?
CHT allo act: inactive; Hep lipid drop: -2; HSF1 inhib: 74; PHOSPHO1 block: -11; CHT block: inactive; HSF-1 act: 128*

Results for N/C(=N\OC(=O)Oc1ccccc1)c1cccc([N+](=O)[O-])c1 ?
CHT allo act: inactive; Hep lipid drop: 4; HSF1 inhib: -7; PHOSPHO1 block: -11; CHT block: inactive; HSF-1 act: 3

Results for CCCN1CCC(=O)N([C@H](COc2ccccc2)Cc2ccccc2)CC1 ?
CHT allo act: inactive; Hep lipid drop: -2; HSF1 inhib: 2; PHOSPHO1 block: -13; CHT block: inactive; HSF-1 act: -2

How did Cc1nc(S(=O)(=O)c2ccc(Cl)cc2)c(N(C)C)o1 do in these assays?
CHT allo act: inactive; Hep lipid drop: -5; HSF1 inhib: -1; PHOSPHO1 block: 43; CHT block: inactive; HSF-1 act: 2

Results for CC1=Nc2ccccc2/C1=C\c1nc(-c2ccccc2)oc1O ?
CHT allo act: inactive; Hep lipid drop: -28; HSF1 inhib: 1; PHOSPHO1 block: 2; CHT block: inactive; HSF-1 act: -12

Results for COC(=O)c1ccc(N2C(=O)CC(SCCN)C2=O)cc1 (stereo not given) ?
CHT allo act: inactive; Hep lipid drop: 18; HSF1 inhib: -1; PHOSPHO1 block: 8; CHT block: inactive; HSF-1 act: 22

What do the screens show for `CC(=O)[C@H]1[C@H]([C@H](O)[C@H](O)CO)O[C@](O)(C(=O)O)C[C@@H]1O`?
CHT allo act: inactive; CHT block: inactive

What do the screens show for `CCCCn1c(N)c(N(Cc2ccccc2OC)C(=O)C2=COCCO2)c(=O)[nH]c1=O`?
CHT allo act: inactive; HSF1 inhib: 3; CHT block: inactive; HSF-1 act: -4

What do the screens show for `COc1ccc(COc2cc(-c3cccc(OC)c3)nc3ccc(NC(=O)c4ccc(OC)cc4)cc23)cc1`?
CHT allo act: inactive; Hep lipid drop: 5; HSF1 inhib: -21; PHOSPHO1 block: 67*; CHT block: inactive; HSF-1 act: -27

What do the screens show for `N/C(=N\OC(=O)Nc1ccccc1)c1ncc([N+](=O)[O-])s1`?
CHT allo act: inactive; Hep lipid drop: 5; HSF1 inhib: 40; PHOSPHO1 block: 22; CHT block: inactive; HSF-1 act: 65*

Results for Cc1cccc(N/C(N)=N/c2nc3c(c(=O)[nH]2)CCCC3)c1 ?
CHT allo act: inactive; Hep lipid drop: 16; HSF1 inhib: 1; PHOSPHO1 block: 2; CHT block: inactive; HSF-1 act: 10

Results for Cc1cccc(Nc2nnc(SCC(=O)Nc3cccc(S(=O)(=O)N4CCCCC4)c3)s2)c1 ?
CHT allo act: inactive; Hep lipid drop: -8; HSF1 inhib: 16; PHOSPHO1 block: -24; CHT block: inactive; HSF-1 act: 58*

How did NC(=O)c1ccsc1NC(=O)C1CCCCC1 do in these assays?
CHT allo act: inactive; HSF1 inhib: -57*; PHOSPHO1 block: -5; CHT block: inactive; HSF-1 act: -67

What do the screens show for `O=C(Nc1nc(-c2nc3ccccc3s2)cs1)C1CC1`?
CHT allo act: inactive; Hep lipid drop: -23; HSF1 inhib: 34; PHOSPHO1 block: -9; CHT block: inactive; HSF-1 act: 67*

How did C/C(=N\NS(=O)(=O)c1ccccc1)c1ccc2c(c1)OCCO2 do in these assays?
CHT allo act: inactive; Hep lipid drop: 13; HSF1 inhib: -56*; PHOSPHO1 block: -17; CHT block: inactive; HSF-1 act: -67

Results for COc1ccc(C(C)NCCC(c2ccc(OC(C)C)cc2)c2ccccc2OC)cc1 (stereo not given) ?
CHT allo act: 7.7*; Hep lipid drop: -30; HSF1 inhib: -2; PHOSPHO1 block: 23; CHT block: inactive; HSF-1 act: -2
